Source: ChEMBL document CHEMBL1122805, “Structure-activity relationships of sparsomycin and its analogues. Octylsparsomycin: the first analogue more active than sparsomycin” (1984)
Values after ≈ are worked out from the molar mass of the structure shown. Active and inactive are the calls of the source. No cut-off for these calls is given here.

Key:
L1210 [1] = experiment: In vitro cytostatic activity and inhibition of leukemia L1210 cells. The dose causing 50% of inhibition of colony formation (ID50) relative to untreated control cells; type: functional; conditions: Mus musculus, read-out: ID50 (the source's name)
In short: (§1)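 Mouse leukemia L1210 cells taken from suspension culture; 100 cells plated per dish in soft agar medium (Dulbecco's with 20% horse serum, 2-mercaptoethanol, L-asparagine, DEAE-dextran, 0.3% agar) containing compound at several concentrations. Continuous exposure 8 days, 37 °C, 10% CO2, humidified. Colonies counted; ID50 from dose-effect curves versus untreated controls. Highest dose tested 100 μg/mL.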

L1210 [2] = experiment: In vitro cytostatic activity and inhibition of leukemia L1210 cells. The dose causing 50% of inhibition of colony formation (ID50) relative to untreated control cells; NA-Not Active; type: functional, cell-based; conditions: Mus musculus; in short: as §1

Row | IC50 (L1210 [1]) [µg/mL] | Compound | ID50 (L1210 [2])
1 | 66 (≈ 183 µM) | Cc1nc(O)nc(O)c1/C=C/C(=O)N[C@@H](CO)CSC[S+](C)[O-] (some centres undefined) | 
2 |  | Cc1nc(O)nc(O)c1/C=C/C(=O)N[C@H](CO)CSC[S+](C)[O-] (some centres undefined) | inactive
3 |  | CSC[S@@+]([O-])C[C@@H](CO)NC(=O)/C=C/c1c(C)[nH]c(=O)[nH]c1=O | inactive
4 | 0.15 (≈ 0.415 µM) | CSC[S@+]([O-])C[C@H](CO)NC(=O)/C=C/c1c(C)[nH]c(=O)[nH]c1=O | 
5 | 2.1 (≈ 5.81 µM) | CSC[S@@+]([O-])C[C@H](CO)NC(=O)/C=C/c1c(C)[nH]c(=O)[nH]c1=O | 
6 | 4.4 (≈ 12.7 µM) | CSCSC[C@H](CO)NC(=O)/C=C/c1c(C)nc(O)nc1O | 
7 | 0.05 (≈ 0.109 µM) | CCCCCCCCSC[S+]([O-])C[C@H](CO)NC(=O)/C=C/c1c(C)nc(O)nc1O (some centres undefined) | 
8 |  | CSC[S@+]([O-])C[C@@H](CO)NC(=O)/C=C/c1c(C)nc(O)nc1O | inactive
9 |  | CSCSC[C@@H](CO)NC(=O)/C=C/c1c(C)nc(O)nc1O | inactive
